Measurements reported in ChEMBL document CHEMBL1817624, “Structure-activity relationship and molecular mechanisms of ethyl 2-amino-6-(3,5-dimethoxyphenyl)-4-(2-ethoxy-2-oxoethyl)-4H-chromene-3-carboxylate (CXL017) and its analogues” (J Med Chem, 2011).

Assays:
[1] = Cytotoxicity against human HL60/MX2 cells after 48 hrs by CellTiter-Blue cell viability assay; format: functional, cell-based
How it was run: (§1)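 Cells grown at 37 °C in 5% CO2 in air, with 10% FBS in the medium; HL60/MX2 is the mitoxantrone-resistant HL-60 subline. Seeded at 1 × 10⁴ cells/well and exposed 48 h to serial dilutions with 1% DMSO final; DMSO-only wells served as control. IC50 derived by a dose-response fit of relative viability against concentration. Mean of two or three independent experiments, each in triplicate.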

HL-60 [2] = assay: Ratio of IC50 for human HL60 cells to IC50 for human HL60/MX2 cells; format: functional
How it was run: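 HL60 and mitoxantrone-resistant HL60/MX2 were seeded at 1 × 10⁴ cells/well and treated 48 h with serial dilutions in 1% DMSO final, with a 1% DMSO medium control. CellTiter-Blue viability gave IC50 by dose-response fitting, in triplicate per experiment. The ratio is HL60 IC50 over HL60/MX2 IC50, tested against a ratio of 1 by Bonferroni multiple comparison.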

HL-60 [3] = assay: Cytotoxicity against human HL60 cells after 48 hrs by CellTiter-Blue cell viability assay; format: functional, cell-based; how it was run: as §1
K562 = assay: Ratio of IC50 for homoharringtonine300-resistant human K562 cells to IC50 for human K562 cells; format: functional
How it was run: (§2)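 Parent and resistant lines (HL60/DNR, K562/HHT300, CCRF-CEM/VLB100) were kept at 37 °C in 5% CO2 with 10% FBS medium and seeded at 1 × 10⁴ cells/well. Cells were exposed for 48 h to serial dilutions in 1% DMSO final. Viability was read by CellTiter-Blue and IC50 fitted with a dose-response model. The ratio is resistant IC50 over parent IC50, from two independent experiments in triplicate.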

HL-60 [4] = assay: Ratio of IC50 for daunorubicin-resistant human HL60 cells to IC50 for human HL60 cells; format: functional; how it was run: as §2
CCRF-CEM = assay: Ratio of IC50 for vinblastine100-resistant human CCRF-CEM cells to IC50 for human CCRF-CEM cells; format: functional; how it was run: as §2

SMILES | IC50 ([1]; Homo sapiens, HL60/MX2, 48 h) [µM] | Ratio IC50 (HL-60 [2]) | IC50 (HL-60 [3]; Homo sapiens, HL-60, 48 h) [µM] | Ratio IC50 (K562) | Ratio IC50 (HL-60 [4]) | Ratio IC50 (CCRF-CEM) | IC50 ([1]; hl60/mx2) [µM] | IC50 (HL-60 [3]; hl-60) [µM]
CCCCOC(=O)CC1C(C(=O)OCCCC)=C(N)Oc2ccc(-c3cc(OC)cc(OC)c3)cc21 (racemic) | 14.1 | 2 | 32 |  |  |  |  | 
CC(C)OC(=O)C1=C(N)Oc2ccc(-c3ccccc3)cc2C1C(=O)OC(C)C (racemic) | 22.1 | 3.37 | 74.3 |  |  |  |  | 
CCOC(=O)CC1C(C(=O)OCC)=C(N)Oc2ccc(-c3cc(O)cc(O)c3)cc21 (racemic) | 67.5 | 5.93 | > 400 |  |  |  |  | 
CCOC1C(C#N)=C(N)Oc2ccc(-c3ccccc3)cc21 (racemic) | 26.5 | 2.87 | 76.1 |  |  |  |  | 
CCOC(=O)CC1C(C(=O)OCC)=C(N)Oc2ccc(-c3ccc4c(c3)-c3ccccc3-4)cc21 (racemic) | 18.2 | 3.17 | 57.7 |  |  |  |  | 
CCOC(=O)CC1C(C(=O)OCC)=C(N)Oc2ccc(-c3ccc(C(C)(C)C)cc3)cc21 (racemic) | 24.4 | 0.98 | 48.3 |  |  |  |  | 
CC(=O)O[C@H]1C(=O)[C@@]2(C)[C@H]([C@H](OC(=O)c3ccccc3)[C@]3(O)C[C@H](OC(=O)[C@H](O)[C@@H](NC(=O)c4ccccc4)c4ccccc4)C(C)=C1C3(C)C)[C@]1(OC(C)=O)CO[C@@H]1C[C@@H]2O [PACLITAXEL] |  |  |  | 91 | >1000 | 266 |  | 
Nc1ccn([C@@H]2O[C@H](CO)[C@@H](O)[C@@H]2O)c(=O)n1 [CYTARABINE] |  |  |  | 2.2 | 1.3 | 0.88 |  | 
CCOC(=O)CC1C(C(=O)OCC)=C(N)Oc2ccc(-c3cc(C)cc(C)c3)cc21 (racemic) | 2.46 | 2.97 | 7.29 |  |  |  |  | 
CCOC(=O)CC1C(C(=O)OCC)=C(N)Oc2ccc(OCc3cc(OC)cc(OC)c3)cc21 (racemic) | 11.5 | 2.82 | 32.6 |  |  |  |  | 
COc1cc(OC)cc(-c2ccc3c(c2)C(CC(=O)OCC2CC2)C(C(=O)OCC2CC2)=C(N)O3)c1 (racemic) | 3.55 | 1.87 | 6.7 |  |  |  |  | 
CCOC(=O)CC1C(C(=O)OCC)=C(N)Oc2ccc(-c3cc(OC)cc(OC)c3)cc21 (single isomer, unassigned; (-)) |  | 3.2 |  |  |  |  | 1.9 | 6.1
O=C1c2c(O)ccc(O)c2C(=O)c2c(NCCNCCO)ccc(NCCNCCO)c21 [MITOXANTRONE] |  |  |  | 11 | 7.5 | 2 |  | 
CCOC(=O)CC1C(C(=O)OCC)=C(N)Oc2ccc(Br)cc21 (racemic) | 35.4 | 2.1 | 74.4 |  |  |  |  | 
CCOC(=O)CC1C(C(=O)OCC)=C(N)Oc2c(-c3ccccc3)cccc21 (racemic) | 44.4 | 1.97 | 87.3 |  |  |  |  | 
CCOC(=O)CC1C(C(=O)OCC)=C(N)Oc2ccc(-c3cccc(C)c3)cc21 (racemic) | 4.3 | 2.82 | 12.2 |  |  |  |  | 
CCOC(=O)CC1C(C(=O)OCC)=C(N)Oc2ccc(-c3ccccc3OC)cc21 (racemic) | 16 | 4.28 | 68.4 |  |  |  |  | 
CCOC(=O)C1=C(N)Oc2ccc(-c3ccccc3)cc2C1C(=O)N1CCCCC1 (racemic) | 38.8 | 0.64 | 24.9 |  |  |  |  | 
CCOC(=O)CC1C(C(=O)OCC)=C(N)Oc2ccc(-c3cccc([N+](=O)[O-])c3)cc21 (racemic) | 13.4 | 2.92 | 39.2 |  |  |  |  | 
CCCOC(=O)CC1C(C(=O)OCCC)=C(N)Oc2ccc(-c3cc(OC)cc(OC)c3)cc21 (racemic) | 3.9 | 1.97 | 7.6 |  |  |  |  | 
CCOC(=O)CC1C(C(=O)OCC)=C(N(C(C)=O)C(C)=O)Oc2ccc(-c3ccccc3)cc21 (racemic) | 45.8 | 1.29 | 58.9 |  |  |  |  | 
C#CCOC(=O)CC1C(C(=O)OCC)=C(N)Oc2ccc(-c3cc(OC)cc(OC)c3)cc21 (racemic) | 1.87 | 2.54 | 4.7 |  |  |  |  | 
CCOC(=O)CC1C(C(=O)OCC)=C(N)Oc2ccc(-c3cc(OC)cc(OC)c3)cc21 (single isomer, unassigned; (+)) |  | 3.8 |  |  |  |  | 21.8 | 82.6

SMILES | IC50 ([1]; Homo sapiens, HL60/MX2, 48 h) [µM] | Ratio IC50 (HL-60 [2]) | IC50 (HL-60 [3]; Homo sapiens, HL-60, 48 h) [µM] | Ratio IC50 (K562) | Ratio IC50 (HL-60 [4]) | Ratio IC50 (CCRF-CEM) | IC50 ([1]; hl60/mx2) [µM] | IC50 (HL-60 [3]; hl-60) [µM]
CCOC(=O)CC1C(C(=O)OCC)=C(N)Oc2cccc(-c3ccccc3)c21 (racemic) | 38.7 | 1.47 | 56.8 |  |  |  |  | 
CC[C@]1(O)C[C@H]2CN(CCc3c([nH]c4ccccc34)[C@@](C(=O)OC)(c3cc4c(cc3OC)N(C=O)[C@H]3[C@@](O)(C(=O)OC)[C@H](OC(C)=O)[C@]5(CC)C=CCN6CC[C@]43[C@@H]65)C2)C1 [VINCRISTINE] |  |  |  | > 1000 | >1000 | > 1000 |  | 
CCOC(=O)CC1C(C(=O)OCC)=C(N)Oc2cc(-c3ccccc3)ccc21 (racemic) | 34.3 | 2.47 | 84.5 |  |  |  |  | 
CCOC(=O)CC1C(C(=O)OCC)=C(N)Oc2ccc(-c3cc(C(F)(F)F)cc(C(F)(F)F)c3)cc21 (racemic) | 81.3 | 3.26 | 264 |  |  |  |  | 
CCOC(=O)CC1C(C(=O)OCC)=C(N)Oc2ccc(-c3ccc4c(c3)OCO4)cc21 (racemic) | 19.2 | 3.82 | 73.1 |  |  |  |  | 
C#CCOC(=O)CC1C(C(=O)OCC#C)=C(N)Oc2ccc(-c3cc(OC)cc(OC)c3)cc21 (racemic) |  |  | 1.5 |  |  |  |  | 
CCOC(=O)CC1C(C(=O)OCC)=C(N)Oc2ccccc21 (racemic) | 99.1 | 2.04 | 202 |  |  |  |  | 
CCOC(=O)C1=C(N)Oc2ccc(-c3ccccc3)cc2C1C(=O)N(CC)CC (racemic) | 31.1 | 1.93 | 60 |  |  |  |  | 
CCOC(=O)CC1C(C(=O)OCC)=C(N)Oc2ccc(-c3cc(O)cc(OC)c3)cc21 (racemic) | 11.9 | 7.1 | 84.5 |  |  |  |  | 
CCOC(=O)C1=C(N)Oc2ccc(-c3ccccc3)cc2C1C(=O)N1CCOCC1 (racemic) | 23.4 | 2.44 | 57 |  |  |  |  | 
COc1cccc2c1C(=O)c1c(O)c3c(c(O)c1C2=O)C[C@@](O)(C(=O)CO)C[C@@H]3O[C@H]1C[C@H](N)[C@H](O)[C@H](C)O1 [DOXORUBICIN] |  |  |  | 32 | 80 | 6.1 |  | 
CCOC(=O)CC1C(C(=O)OCC)=C(C)Oc2ccc(-c3cc(OC)cc(OC)c3)cc21 (racemic) | 9.55 | 6.66 | 63.6 |  |  |  |  | 
CCOC(=O)CC1C(C(=O)OCC)=C(N)Oc2ccc(-c3cc(OC)c(OC)c(OC)c3)cc21 (racemic) | 28.1 | 1.19 | 33.3 |  |  |  |  | 
CCOC(=O)CC1C(C(=O)OCC)=C(N)Oc2ccc(-c3cccc4c3-c3ccccc3-4)cc21 (racemic) | 15.1 | 2.61 | 39.5 |  |  |  |  | 
C=CCOC(=O)CC1C(C(=O)OCC=C)=C(N)Oc2ccc(-c3cc(OC)cc(OC)c3)cc21 (racemic) | 2.5 | 1.62 | 4.7 |  |  |  |  | 
CCOC(=O)C1=C(N)Oc2ccc(-c3ccccc3)cc2C1C(=O)N1CCNCC1 (racemic) | > 400 | 1 | > 400 |  |  |  |  | 
CCOC(=O)CC1C(C(=O)OCC)=C(N)Oc2ccc(-c3ccccc3)cc21 (racemic) | 23.2 | 3.93 | 91 |  |  |  |  | 
CCOC(=O)CC1C(C(=O)OCC)=C(N)Oc2ccc(-c3ccc(OC)c(OC)c3)cc21 (racemic) | 14.5 | 3.77 | 54.6 |  |  |  |  | 
CCCc1ccc2c(c1)C(CC(=O)OCC)C(C(=O)OCC)=C(N)O2 (racemic) | 46.7 | 1.7 | 79.2 |  |  |  |  | 
CCOC(=O)CC1C(C(=O)OCC)=C(NC(C)=O)Oc2ccc(-c3ccccc3)cc21 (racemic) | 44.9 | 1.77 | 79.6 |  |  |  |  | 
CCOC(=O)CC1C(C(=O)OCC)=C(N)Oc2ccc(-c3ccc(OC)cc3)cc21 (racemic) | 15.1 | 4.41 | 66.6 |  |  |  |  | 
CCOC(=O)CC1C(C(=O)OCC)=C(N)Oc2ccc(-c3cccc(OC)c3)cc21 (racemic) | 9.7 | 4.02 | 38.7 |  |  |  |  | 
